From ChEMBL document CHEMBL1148441, “Simple, short peptide derivatives of a sulfonylindolecarboxamide (L-737,126) active in vitro against HIV-1 wild type and variants carrying non-nucleoside reverse transcriptase inhibitor resistance mutations” (J Med Chem, 2004)
pEC50: −log10 of the molar value.

How the values were obtained:
[1] = In vitro concentration required to reduce the amount of p24 by 90% in WTIIIB infected C8166 cells; format: functional; conditions: Homo sapiens
Summary of the method: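 C8166 cells (1×10^4 per well) in RPMI 1640 with 10% FCS, exposed to serial compound dilutions (DMSO stock 200 mM, diluted in medium), then infected with HIV-1 IIIB from H9/IIIB supernatants, inoculum sized for complete cytopathicity at day 4; incubation at 37 °C; p24 measured by immunoenzymatic kit; EC90 = concentration cutting p24 by 90%; means of three experiments.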

[2] = Selectivity index (Ratio of CC50/EC50).; format: functional
Summary of the method: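 Ratio of CC50 (MTT viability of mock-infected MT-4 cells) to EC50 (MTT protection of MT-4 cells from cytopathicity of HIV-1 IIIB, inoculum giving complete cytopathicity at day 4, 37 °C); both run in parallel on the same compound dilution series.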

[3] = test system: Human immunodeficiency virus 1; assay: In vitro reduction of p24 by 90% in Efavirenz resistant HIV-1 (K103R, V179D, P225H) infected C8166 cells.; format: functional; conditions: Human immunodeficiency virus 1, C8166
Summary of the method: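 C8166 cells (1×10^4/well) with compound dilutions infected with K103R–V179D–P225H HIV-1 (IIIB passaged in C8166 under efavirenz up to 2 μM), 37 °C; p24 antigen measured by immunoenzymatic kit alongside WT IIIB. EC90 = concentration cutting p24 by 90%; mean of three experiments.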

MT4 = assay: In vitro cytotoxicity against mock infected MT-4 cells.; format: functional; conditions: Homo sapiens
Summary of the method: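 Mock-infected MT-4 cells (1×10^4 per well) in RPMI 1640 with 10% FCS, 37 °C, 5% CO2, exposed to serial compound dilutions (DMSO stock 200 mM, diluted in medium), run in parallel with antiviral wells; viability read by MTT; CC50 = concentration reducing viability by 50%; means of three separate experiments, triplicate samples.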

[4] = test system: Human immunodeficiency virus 1; assay: Inhibition of Efavirenz resistant HIV-1 (K103N-Y181C) induced cytopathicity in MT-4 cells.; format: functional, organism-based; conditions: Human immunodeficiency virus 1, MT4
Summary of the method: (§1)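 MT-4 cells (1×10^4/well) with test compound dilutions (from 200 mM DMSO stock) infected with mutant HIV-1 at a CCID50 dose causing complete cytopathicity by day 4, 37 °C; viability by MTT. Y181C from clinical isolate passaged under nevirapine; K103N–Y181C from IIIB passaged under BI-RG 587. EC50 = 50% protection; mean of three experiments.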

[5] = test system: Human immunodeficiency virus 1; assay: Inhibition of Efavirenz resistant HIV-1 (Y181C) induced cytopathicity in MT-4 cells.; format: functional, organism-based; conditions: Human immunodeficiency virus 1, MT4; summary of the method: as §1
[6] = test system: Human immunodeficiency virus 1; assay: Inhibition of HIV-1 (IIIB) induced cytopathicity in MT-4 cells.; format: functional, organism-based; conditions: Human immunodeficiency virus 1, MT4
Summary of the method: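 HIV-1 IIIB (from persistently infected H9/IIIB supernatant) added to MT-4 cells (1×10^4/well) with graded compound concentrations, dose set to give full cytopathicity by day 4, 37 °C. Cell viability read by MTT; EC50 = concentration giving 50% protection. Mean of three experiments.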

SMILES	EC90 [1]	Ratio [2]	EC90 [3]	CC50 (MT4)	pEC50 [4]	pEC50 [5]	pEC50 [6]
NC(=O)c1[nH]c2ccc(Cl)cc2c1S(=O)(=O)c1ccccc1 [L-737126]	7 nM	45000	900 nM	45000 nM	5.10	7.70	
Cc1cc(C)cc(S(=O)(=O)c2c(C(=O)NC(C)C(N)=O)[nH]c3ccc(Cl)cc23)c1 (stereo not drawn)	4 nM	1330	40 nM	4000 nM	6.15	8.00	8.52
CC(NC(=O)c1[nH]c2ccc(Cl)cc2c1S(=O)(=O)c1ccccc1)C(N)=O (stereo not drawn)		6400	3000 nM	64000 nM	4.80	6.44	8.00
NNC(=O)c1[nH]c2ccc(Cl)cc2c1S(=O)(=O)c1ccccc1	20 nM	> 10000	3000 nM	> 100000 nM	≤ 4.00	6.40	
Cc1ccnc2c1NC(=O)c1cccnc1N2C1CC1 [NEVIRAPINE]	120 nM	> 270	> 30000 nM	> 100000 nM	< 4.52	< 4.52	6.40
NC(=O)CNC(=O)c1[nH]c2ccc(Cl)cc2c1S(=O)(=O)c1ccccc1		5000	2700 nM	65000 nM	< 4.70	6.74	7.89
Cc1cc(C)cc(S(=O)(=O)c2c(C(=O)NC(C)C(=O)NN)[nH]c3ccc(Cl)cc23)c1 (stereo not drawn)	70 nM	666	700 nM	20000 nM	5.33	6.85	7.52
Cc1cc(C)cc(S(=O)(=O)c2c(C(=O)NCC(N)=O)[nH]c3ccc(Cl)cc23)c1	10 nM	5000	100 nM	30000 nM	6.10	7.52	8.22
O=C1Nc2ccc(Cl)cc2[C@@](C#CC2CC2)(C(F)(F)F)O1 [EFAVIRENZ]	8 nM		1800 nM	35000 nM			
Cc1cc(C)cc(S(=O)(=O)c2c(C(=O)NCC(=O)NN)[nH]c3ccc(Cl)cc23)c1	30 nM	> 10000	1000 nM	> 100000 nM	5.70	7.30	8.00
Cc1cc(C)cc(S(=O)(=O)c2c(C(N)=O)[nH]c3ccc(Cl)cc23)c1	6 nM	3750	80 nM	15000 nM	6.22	7.52	
